The values below come from publication PMC4324837 (Antiviral research, 2014).

Where a name gives a salt, the structure may show the parent alone. Numbered stars: 1 amine (or outer) side, 2 acyl side, 3 side chain; on linkers, the order of the positions; unused ones are H or OH. Bridge positions count the residues as written; N and C are the ends. Square brackets hold non-standard residues; d marks the D form. Peptide text beside a SMILES is read from it. I, II: the chains in the order shown. Actinocin(9to1) = Cc1c2oc3c(C)ccc(C(=O)[*:1])c3nc-2c(C(=O)[*:2])c(N)c1=O; NMeV = CN[C@H](C(=O)O)C(C)C; Sar = CNCC(=O)O

Series [1] relates to CMV AD169IE2-YFP. The experiment in a line: in vitro. The series is classed as cell-based, Human cytomegalovirus. As to conditions: MRC5 cells; for Selective Ratio (CC50/EC50) / selectivity ratio: AD169IE2-YFP; for selectivity ratio: human, Selective Ratio (CC50/EC50).
In series [2] the test system is MRC5 cells. The series can be described thus: CC50 / cell viability by NucGreen staining, MRC5 cells. The format is cell-based, Human. Conditions: MRC5 cells, 0-5μM, 19 hours, NucGreen.
In series [3] the test system is CMV AD169IE2-YFP. The experiment in a line: High-content screen, IE2-YFP nuclear fluorescence in infected MRC5 cells. As to conditions: for activity at 5.6 µM: Human betaherpesvirus 5, MRC5, 16 h, read-out: YFP Intensity (%); for reduction of YFP intensity: primary screen, screening dose (5μM printed elsewhere in the source). The series is classed as cell-based, Human cytomegalovirus.

A short description of series [4]: CC50 / cell viability by NucGreen staining, MRC5 cells. The format is cell-based, Human. As to conditions: human.
The test system of series [5] is CMV AD169. The experiment in a line: Immunoblot of viral early protein US11 in infected MRC5 cells. The series is classed as cell-based, Human cytomegalovirus. Conditions: MRC5, AD169-WT MOI 3, 20 hpi; for US11 protein level in infected cells: 50 or 500nM of respective compound. The method in brief:
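MRC5 cells were pretreated 1 h at 37 °C with test compound or 0.1% DMSO, infected with wild-type AD169 (MOI 3), then washed once with DMEM before analysis.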

Series [6] concerns CMV. The experiment in a line: Addition of compound after infection. The format is cell-based, Human cytomegalovirus. Conditions: added up to 4hpi, data not shown.
In series [7] the test system is CMV TB40/EFLAG-YFP. The series can be described thus: EC50 of convallatoxin, clinical strain reporter virus in ARPE-19 cells. The format is cell-based, Human cytomegalovirus. Conditions: Human betaherpesvirus 5, ARPE-19. The method in brief: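 ARPE-19 cells, 10,000/well in 96-well plates, got DMEM with test compound (0-10 nM) the next day, in sextuplicate. They were then infected with TB40/E FLAG-YFP (US28 replaced by FLAG-YFP; MOI 20). YFP+ cells were counted at 120 hpi on an Acumen eX3 cytometer, with positive meaning above 2 SD of background. % infection was set against DMSO-treated cells; EC50 came from a three-parameter log(inhibitor)-response fit of mean values.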

Series [8] is described as follows: Cell viability by NucGreen staining, ARPE-19 cells. The series is classed as cell-based. Conditions: human. The method in brief: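 ARPE-19 cells, 10,000/well in 96-well plates, were exposed next day to test compound in DMEM, in sextuplicate. After 19 h, NucGreen dead-cell stain went into three of six wells per condition for 10 min at RT. Total cells were counted by fixing with 4% paraformaldehyde and adding NucGreen for 10 min. Signal was read on a fluorescent plate reader, and % viability was taken from NucGreen-positive counts of treated versus total cells.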

Series [9] concerns CMV AD169IE2-YFP. The experiment in a line: Multi-cycle infection study, YFP+ cells under long-term convallatoxin treatment. The series is classed as cell-based, Human cytomegalovirus. The method in brief: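 MRC5 cells, 10,000/well in 96-well plates, received DMEM with test compound (0, 5, 10 or 50 nM) in sextuplicate. In one plate this was followed immediately by AD169 IE2-YFP infection (MOI 0.5) or medium alone. In the other, cells were infected (MOI 0.5) or mock-infected for 36 h before compound-containing medium was added. IE2-YFP-positive cells were read on a fluorescent plate reader up to 168 hpi.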

Series [10] is described as follows: Cell viability under prolonged treatment, uninfected MRC5 fibroblasts, NucGreen. The series is classed as cell-based, Human. As to conditions: human, uninfected MRC5 fibroblasts. The procedure, abridged: (§1)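 Uninfected MRC5 fibroblasts, 10,000/well in 96-well plates, were kept in DMEM with test compound (0, 5, 10 or 50 nM) in sextuplicate for up to 168 h. NucGreen dead-cell staining was read on a fluorescent plate reader. Percent viability used the total cell number of DMSO-treated wells as 100%, plotted at 72, 120 and 168 hpi.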

Series [11] concerns MRC5 cells. The description is as above. As to conditions: 5nM, throughout the timecourse (up to 168 hours). The series is classed as cell-based, Human. The procedure, abridged: as §1
In series [12] the test system is CMV AD169IE2-YFP. The series is classed as cell-based, Human cytomegalovirus. Conditions: MRC5, MOI 0.5, compound present until 24 hpi.

With `COc1cc(C2c3cc4c(cc3C(O)C3COC(=O)C23)OCO4)cc(OC)c1O` (stereo not drawn) [4′-demethyl-epipodophyllotoxin], the “Selective Ratio (CC50/EC50)” value in [1] is above 1.5. The CC50 in series [2] is above 5000 nM.
In the case of `Cc1c2oc3c(C)ccc(C(=O)N[C@@H]4C(=O)N[C@H](C(C)C)C(=O)N5CCC[C@H]5C(=O)N(C)CC(=O)N(C)[C@@H](C(C)C)C(=O)O[C@@H]4C)c3nc-2c(C(=O)N[C@@H]2C(=O)N[C@H](C(C)C)C(=O)N3CCC[C@H]3C(=O)N(C)CC(=O)N(C)[C@@H](C(C)C)C(=O)O[C@@H]2C)c(N)c1=O` [Actinomycin D] (I: T[dV]P[Sar][NMeV] / II: T[dV]P[Sar][NMeV]; ester I:1-I:C, II:1-II:C; linker I:N-II:N via Actinocin(9to1)), the activity at 5.6 µM in series [3] is 5.8 ± 0.11%.
Take `COc1ccc(C[C@H]2NC[C@H](O)[C@H]2OC(C)=O)cc1` [Anisomycin]: the concentration for a half-maximal effect (EC50) in series [1] (MOI 3, 1 h pretreatment, 0-5μM, 18 hpi) stood at 170 nM.
Regarding `CC(=O)O[C@@H]1C[C@@]2(C)[C@H](c3ccoc3)C[C@H]3O[C@]32[C@]2(C)C(=O)C(O)=C3C(C)(C)C(=O)C=C[C@]3(C)[C@@H]12` [Anthothecol], the activity at 5.6 µM in series [3] came to 27.5 ± 0.55%. Moreover, the “Selective Ratio (CC50/EC50)” value was 0.4 in series [1] and below 30 in series [1] (listed as anthothecol). In addition, the midpoint of cytotoxicity in series [4], the CC50 at 19 h, lay at 700 nM.
As for `COc1cc2c(c(OC)c1OC)-c1ccc(OC)c(=O)cc1[C@@H](NC(C)=O)CC2` [Colchicine], in series [3], the activity at 5.6 µM was 17.3 ± 0.34%. This compound returned a half-maximal cytotoxic concentration (CC50) at 19 h in series [4] above 5000 nM. Besides, the “US11 protein level in infected cells” value in series [5] was “lower levels of US11”. Moreover, the “effect on infection when added after infection” value in [6] is listed as “reduced infection”.
`C[C@@H]1O[C@@H](O[C@H]2CC[C@]3(C=O)[C@H]4CC[C@]5(C)[C@@H](C6=CC(=O)OC6)CC[C@]5(O)[C@@H]4CC[C@]3(O)C2)[C@H](O)[C@H](O)[C@H]1O` [Convallatoxin]: in series [3], the activity at 5.6 µM is 27.8 ± 0.87%. The selectivity ratio in [1] was above 454. Further, in series [4], the half-maximal cytotoxic concentration (CC50) at 19 h was above 5000 nM and the viability at 19 h, 5 µM amounted to 100%. This compound yielded a half-maximal effective concentration (EC50) in [7] of 0.1 nM. Besides, the viability at 19 h, 10 nM in series [8] was around 80%. Moreover, the “US11 protein level in infected cells” value in [5] was “lower levels of US11”. Further, the US11 expression entry in series [5] (convallatoxin 5-50nM (all concentrations)) is recorded as “blocked the expression of US11 at all concentrations”. The “fluorescent expression relative to DMSO-treated cells” value in series [9] (5nM, added at 0hpi, by 100hpi) is on record as “approximately half”. Also, the “number of YFP+ cells compared to DMSO” value in [9] (MRC5, MOI 0.5, 5, 10 or 50nM added simultaneously with virus (0hpi)) is “reduced the number of YFP+ cells in a dose-dependent manner”. Also, the “number of YFP+ cells” value in series [9] (MRC5, MOI 0.5, treatment of infected cells at 36hpi) was “significant decrease of YFP+ cells”. Further, in series [10], the viability at 120 h, 0.01 µM was 79%; the viability at 120 h, 0.05 µM came out at 61%; the viability at 168 h, 0.01 µM was 91%; the viability at 168 h, 0.05 µM is 82%. In addition, in [11], the “effect on cell viability” value is recorded as “no detectable effect”. The “YFP fluorescence (% infection vs DMSO)” value in [12] (followed 9 days, ganciclovir 12μM) is given as “significant decrease in fluorescence”. Besides, the “decrease in virus titer compared to ganciclovir treatment” value in series [12] (plaque assay of supernatants) is on record as around 10 fold.
As to `C[C@@H]1C[C@@H]([C@H](O)CC2CC(=O)NC(=O)C2)C(=O)[C@@H](C)C1` [Cycloheximide], the activity at 5.6 µM in series [3] was 11.2 ± 1.8%.
Same read-out and setting: to `COc1ccc2c(c1OC)C(=O)O[C@@H]2[C@H]1c2c(cc3c(c2OC)OCO3)CCN1C` [Noscapine] belongs 106%.
With `COc1cc([C@@H]2c3cc4c(cc3[C@H](O)[C@H]3COC(=O)[C@H]23)OCO4)cc(OC)c1OC` [Podofilox], the activity at 5.6 µM in series [3] worked out at 14.5 ± 0.31%. Further, the selectivity ratio in series [1] is above 192. Also, the CC50 at 19 h in series [4] (MRC5 cells) is above 5000 nM. Further, in [5], the “US11 protein level in infected cells” value was “lower levels of US11”.
Take `CN(C)C(=S)SSC(=S)N(C)C` [Thiram]: the activity at 5.6 µM in series [3] was determined as 14 ± 0.29%. Further, the figures for the “Selective Ratio (CC50/EC50)” value in series [1] and in series [1] (listed as thiram) were below 0.4 and below 30, respectively. In [4] (MRC5 cells), the 50% cytotoxic concentration (CC50) at 19 h was determined as 2200 nM.
For the compound `CC[C@]1(O)C[C@@H]2CN(CCc3c([nH]c4ccccc34)[C@@](C(=O)OC)(c3cc4c(cc3OC)N(C)[C@H]3[C@@](O)(C(=O)OC)[C@H](OC(C)=O)[C@]5(CC)C=CCN6CC[C@]43[C@@H]65)C2)C1` [Vinblastine sulfate], the activity at 5.6 µM in [3] was found to be 24.2 ± 0.48%.
Turning to `CC[C@]1(O)C[C@H]2CN(CCc3c([nH]c4ccccc34)[C@@](C(=O)OC)(c3cc4c(cc3OC)N(C=O)[C@H]3[C@@](O)(C(=O)OC)[C@H](OC(C)=O)[C@]5(CC)C=CCN6CC[C@]43[C@@H]65)C2)C1` [Vincristine sulfate], the activity at 5.6 µM in series [3] was 26.6 ± 0.53%. In [1], the “Selective Ratio (CC50/EC50)” value is given as 3.4. The half-maximal cytotoxic concentration (CC50) at 19 h in [4] amounted to 40 nM.
Regarding `CC[C@H]1CN2CCc3cc(OC)c(OC)cc3[C@@H]2C[C@@H]1C[C@H]1NCCc2cc(OC)c(OC)cc21` [emetine], in series [3], the “reduction of YFP intensity” value amounted to 41%.
Still for that read-out and setting: next, `C[C@@H]1O[C@@H](O[C@H]2C[C@@H](O)[C@]3(CO)[C@H]4[C@H](O)C[C@]5(C)[C@@H](C6=CC(=O)OC6)CC[C@]5(O)[C@@H]4CC[C@]3(O)C2)[C@H](O)[C@H](O)[C@H]1O` [ouabain]: at most 70%.
The same measure, in the same setting: next, `CO[C@H]1[C@H](O)[C@H](O[C@H]2CC[C@@]3(C=O)[C@H](CC[C@@H]4[C@@H]3CC[C@]3(C)[C@@H](C5=CC(=O)OC5)CC[C@]43O)C2)O[C@@H](C)[C@@H]1O` [peruvoside]: at most 70%.
On to `COc1cc([C@@H]2c3cc4c(c(O)c3C[C@H]3COC(=O)[C@@H]32)OCO4)cc(OC)c1OC` [β-peltatin], for which, in series [3], the activity at 5.6 µM came to 20.5 ± 0.41%.

What is called CC50 is the concentration that lowers cell viability or growth by half. As a reminder, the EC50 is the concentration that produces a half-maximal response. What is called viability is a per cent measure of how many cells are alive, often set against a control. Read a low viability as more harm to the cells.
